Data published in ChEMBL document CHEMBL3044653, “Synthesis and herbicidal activity of 2-(substituted phenoxyacetoxy)alkyl-5,5-dimethyl-1,3,2-dioxaphosphinan-2-one” (J Agric Food Chem, 2012).

Legend:
[1] = test system: Setaria viridis; assay: Post-emergence herbicidal activity against Setaria viridis (green foxtail) assessed as inhibition at 150 g/hectare treated at one-leaf stage by green house assay; assay type: functional
How it was run: (§1)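 Monocot weeds were sprayed postemergence in the greenhouse at the one-leaf stage with diluted formulation solutions. Primary dose was 150 g ai/ha, with follow-up doses of 75 and 37.5 g ai/ha for selected compounds. Activity is scored as percent herbicidal damage compared with an untreated control.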

[2] = test system: Digitaria sanguinalis; assay: Post-emergence herbicidal activity against Digitaria sanguinalis (hairy crabgrass) assessed as inhibition at 150 g/hectare treated at one-leaf stage by green house assay; assay type: functional; how it was run: as §1
[3] = test system: Brassica juncea; assay: Post-emergence herbicidal activity against Brassica juncea assessed as inhibition at 150 g/hectare treated at two-leaf stage by green house assay; assay type: functional
How it was run: (§2)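 Greenhouse postemergence spray of diluted formulation solutions onto broadleaf weeds at the two-leaf stage. Primary screen at 150 g ai/ha, with selected compounds retested at 75 and 37.5 g ai/ha. Abutilon was tested at 150 g ai/ha only. Read-out is percent herbicidal damage relative to an untreated control.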

[4] = test system: Eclipta prostrata; assay: Post-emergence herbicidal activity against Eclipta prostrata assessed as inhibition at 150 g/hectare treated at two-leaf stage by green house assay; assay type: functional; how it was run: as §2
[5] = test system: Abutilon theophrasti; assay: Post-emergence herbicidal activity against Abutilon theophrasti (velvetleaf) assessed as inhibition at 150 g/hectare treated at two-leaf stage by green house assay; assay type: functional; how it was run: as §2
[6] = test system: Echinochloa crus-galli; assay: Post-emergence herbicidal activity against Echinochloa crus-galli (barnyard grass) assessed as inhibition at 150 g/hectare treated at one-leaf stage by green house assay; assay type: functional; how it was run: as §1
[7] = test system: Amaranthus retroflexus; assay: Post-emergence herbicidal activity against Amaranthus retroflexus assessed as inhibition at 150 g/hectare treated at two-leaf stage by green house assay; assay type: functional; how it was run: as §2
[8] = test system: Brassica juncea; assay: Post-emergence herbicidal activity against Brassica juncea assessed as inhibition at 75 g/hectare treated at two-leaf stage by green house assay; assay type: functional; how it was run: as §2
[9] = test system: Glycine max; assay: Toxicity in Glycine max (soybean) plant assessed as inhibition at 150 g/hectare; assay type: organism-based; settings: in vivo
How it was run: (§3)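 For crop selectivity, conventional crop varieties were planted in 12 cm diameter plots and given a postemergence treatment at 150 g ai/ha. Injury was scored as percent inhibition, with 0–10% classed as safe to the crop.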

[10] = test system: Triticum aestivum; assay: Toxicity in Triticum aestivum (wheat) plant assessed as inhibition at 150 g/hectare; assay type: organism-based; settings: in vivo; how it was run: as §3
[11] = test system: Digitaria sanguinalis; assay: Post-emergence herbicidal activity against Digitaria sanguinalis (hairy crabgrass) assessed as inhibition at 37.5 g/hectare treated at one-leaf stage by green house assay; assay type: functional; how it was run: as §1
[12] = test system: Setaria viridis; assay: Post-emergence herbicidal activity against Setaria viridis (green foxtail) assessed as inhibition at 75 g/hectare treated at one-leaf stage by green house assay; assay type: functional; how it was run: as §1
[13] = test system: Amaranthus retroflexus; assay: Post-emergence herbicidal activity against Amaranthus retroflexus assessed as inhibition at 75 g/hectare treated at two-leaf stage by green house assay; assay type: functional; how it was run: as §2
[14] = test system: Eclipta prostrata; assay: Post-emergence herbicidal activity against Eclipta prostrata assessed as inhibition at 75 g/hectare treated at two-leaf stage by green house assay; assay type: functional; how it was run: as §2
[15] = test system: Echinochloa crus-galli; assay: Post-emergence herbicidal activity against Echinochloa crus-galli (barnyard grass) assessed as inhibition at 37.5 g/hectare treated at one-leaf stage by green house assay; assay type: functional; how it was run: as §1
[16] = test system: Eclipta prostrata; assay: Post-emergence herbicidal activity against Eclipta prostrata assessed as inhibition at 37.5 g/hectare treated at two-leaf stage by green house assay; assay type: functional; how it was run: as §2
[17] = test system: Zea mays; assay: Toxicity in Zea mays (maize) plant assessed as inhibition at 150 g/hectare; assay type: organism-based; settings: in vivo; how it was run: as §3
[18] = test system: Amaranthus retroflexus; assay: Post-emergence herbicidal activity against Amaranthus retroflexus assessed as inhibition at 37.5 g/hectare treated at two-leaf stage by green house assay; assay type: functional; how it was run: as §2
[19] = test system: Echinochloa crus-galli; assay: Post-emergence herbicidal activity against Echinochloa crus-galli (barnyard grass) assessed as inhibition at 75 g/hectare treated at one-leaf stage by green house assay; assay type: functional; how it was run: as §1
[20] = test system: Oryza sativa; assay: Toxicity in Oryza sativa (rice) plant assessed as inhibition at 150 g/hectare; assay type: organism-based; settings: in vivo; how it was run: as §3
[21] = test system: Brassica napus; assay: Toxicity in Brassica napus (oilseed rape) assessed as inhibition at 150 g/hectare; assay type: functional; how it was run: as §3
[22] = test system: Brassica juncea; assay: Post-emergence herbicidal activity against Brassica juncea assessed as inhibition at 37.5 g/hectare treated at two-leaf stage by green house assay; assay type: functional; how it was run: as §2
[23] = test system: Gossypium hirsutum; assay: Toxicity in Gossypium hirsutum (cotton) plant assessed as inhibition at 150 g/hectare; assay type: organism-based; settings: in vivo; how it was run: as §3
[24] = test system: Setaria viridis; assay: Post-emergence herbicidal activity against Setaria viridis (green foxtail) assessed as inhibition at 37.5 g/hectare treated at one-leaf stage by green house assay; assay type: functional; how it was run: as §1
[25] = test system: Digitaria sanguinalis; assay: Post-emergence herbicidal activity against Digitaria sanguinalis (hairy crabgrass) assessed as inhibition at 75 g/hectare treated at one-leaf stage by green house assay; assay type: functional; how it was run: as §1

Row | SMILES | inhibition at 150 g/ha [1] [%] | inhibition at 150 g/ha [2] [%] | inhibition at 150 g/ha [3] [%] | inhibition at 150 g/ha [4] [%] | inhibition at 150 g/ha [5] [%] | inhibition at 150 g/ha [6] [%] | inhibition at 150 g/ha [7] [%] | also measured
1 | COP(=O)(OC)C(C)OC(=O)COc1ccc(Cl)cc1C (stereo not drawn) | 0 | 0 | 20 | 30 | 82 | 0 | 10 | –
2 | CC1(C)COP(=O)(C(OC(=O)COc2ccc(Cl)cc2)c2ccco2)OC1 (stereo not drawn) | 0 | 0 | 70 | 50 | 70 | 0 | 55 | –
3 | Cc1cc(OCC(=O)OC(c2ccco2)P2(=O)OCC(C)(C)CO2)ccc1Cl (stereo not drawn) | 0 | 0 | 65 | 55 | 70 | 0 | 60 | –
4 | Cc1cc(Cl)ccc1OCC(=O)OC(c1ccco1)P1(=O)OCC(C)(C)CO1 (stereo not drawn) | 0 | 0 | 90 | 70 | 100 | 60 | 100 | –
5 | CC1(C)COP(=O)(C(OC(=O)COc2ccccc2Cl)c2ccccc2)OC1 (stereo not drawn) | 0 | 0 | 75 | 65 | 70 | 0 | 75 | –
6 | CC1(C)COP(=O)(C(OC(=O)COc2ccc(Cl)cc2)c2ccccc2)OC1 (stereo not drawn) | 0 | 0 | 70 | 50 | 65 | 0 | 60 | –
7 | Cc1cc(OCC(=O)OC(c2ccccc2)P2(=O)OCC(C)(C)CO2)ccc1Cl (stereo not drawn) | 0 | 0 | 65 | 60 | 65 | 0 | 65 | –
8 | Cc1cc(Cl)ccc1OCC(=O)OC(c1ccccc1)P1(=O)OCC(C)(C)CO1 (stereo not drawn) | 0 | 0 | 90 | 75 | 100 | 40 | 100 | –
9 | Cc1cc(OCC(=O)OC(C)P2(=O)OCC(C)(C)CO2)ccc1Cl (stereo not drawn) | 0 | 0 | 70 | 60 | 70 | 0 | 60 | –
10 | CC(OC(=O)COc1ccccc1Cl)P1(=O)OCC(C)(C)CO1 (stereo not drawn) | 0 | 0 | 90 | 75 | 70 | 20 | 90 | –
11 | CC(OC(=O)COc1ccc(Cl)cc1)P1(=O)OCC(C)(C)CO1 (stereo not drawn) | 0 | 0 | 75 | 60 | 70 | 10 | 70 | –
12 | CC1(C)COP(=O)(C(OC(=O)COc2ccc(Cl)cc2Cl)c2ccc(Cl)cc2)OC1 (stereo not drawn) | 0 | 0 | 98 | 70 | 90 | 0 | 80 | inhibition at 75 g/ha [8]: 90%; inhibition (INH) [9]: 20%; inhibition (INH) [10]: 0%; inhibition at 37.5 g/ha [11]: 0%; inhibition at 75 g/ha [12]: 0%; inhibition at 75 g/ha [13]: 50%; inhibition at 75 g/ha [14]: 0%; inhibition at 37.5 g/ha [15]: 0%; inhibition at 37.5 g/ha [16]: 0%; inhibition (INH) [17]: 0%; inhibition at 37.5 g/ha [18]: 30%; inhibition at 75 g/ha [19]: 0%; inhibition (INH) [20]: 10%; inhibition at 150 g/ha [21]: 40%; inhibition at 37.5 g/ha [22]: 80%; inhibition (INH) [23]: 20%; inhibition at 37.5 g/ha [24]: 0%; inhibition at 75 g/ha [25]: 0%
13 | CC(C)C(OC(=O)COc1ccc(Cl)cc1Cl)P1(=O)OCC(C)(C)CO1 (stereo not drawn) | 0 | 0 | 100 | 75 | 95 | 0 | 85 | inhibition at 75 g/ha [8]: 100%; inhibition (INH) [9]: 30%; inhibition (INH) [10]: 10%; inhibition at 37.5 g/ha [11]: 0%; inhibition at 75 g/ha [12]: 0%; inhibition at 75 g/ha [13]: 80%; inhibition at 75 g/ha [14]: 35%; inhibition at 37.5 g/ha [15]: 0%; inhibition at 37.5 g/ha [16]: 30%; inhibition (INH) [17]: 0%; inhibition at 37.5 g/ha [18]: 30%; inhibition at 75 g/ha [19]: 0%; inhibition (INH) [20]: 20%; inhibition at 150 g/ha [21]: 50%; inhibition at 37.5 g/ha [22]: 90%; inhibition (INH) [23]: 20%; inhibition at 37.5 g/ha [24]: 0%; inhibition at 75 g/ha [25]: 0%
14 | CCCCC(OC(=O)COc1ccc(Cl)cc1Cl)P1(=O)OCC(C)(C)CO1 (stereo not drawn) | 0 | 0 | 100 | 75 | 90 | 0 | 85 | inhibition at 75 g/ha [8]: 100%; inhibition (INH) [9]: 30%; inhibition (INH) [10]: 10%; inhibition at 37.5 g/ha [11]: 0%; inhibition at 75 g/ha [12]: 0%; inhibition at 75 g/ha [13]: 70%; inhibition at 75 g/ha [14]: 40%; inhibition at 37.5 g/ha [15]: 0%; inhibition at 37.5 g/ha [16]: 30%; inhibition (INH) [17]: 0%; inhibition at 37.5 g/ha [18]: 50%; inhibition at 75 g/ha [19]: 0%; inhibition (INH) [20]: 30%; inhibition at 150 g/ha [21]: 40%; inhibition at 37.5 g/ha [22]: 90%; inhibition (INH) [23]: 20%; inhibition at 37.5 g/ha [24]: 0%; inhibition at 75 g/ha [25]: 0%
15 | CC1(C)COP(=O)(C(OC(=O)COc2ccccc2Cl)c2ccco2)OC1 (stereo not drawn) | 0 | 0 | 90 | 70 | 70 | 0 | 85 | –
16 | COP(=O)(OC)C(C)OC(=O)COc1ccc(Cl)cc1Cl (stereo not drawn) [CLACYFOS] | 0 | 0 | 85 | 90 | 100 | 0 | 96 | inhibition at 75 g/ha [8]: 95%; inhibition at 37.5 g/ha [11]: 0%; inhibition at 75 g/ha [12]: 0%; inhibition at 75 g/ha [13]: 95%; inhibition at 75 g/ha [14]: 80%; inhibition at 37.5 g/ha [15]: 0%; inhibition at 37.5 g/ha [16]: 60%; inhibition at 37.5 g/ha [18]: 70%; inhibition at 75 g/ha [19]: 0%; inhibition at 37.5 g/ha [22]: 90%; inhibition at 37.5 g/ha [24]: 0%; inhibition at 75 g/ha [25]: 0%
